Assay results reported in ChEMBL document CHEMBL1143106, “Synthesis, SAR, and antibacterial activity of novel oxazolidinone analogues possessing urea functionality” (2008).
In brackets after ≈: the same amount, converted by molar mass.

Tests used:
Type in all cases: functional
Enterococcus faecium [1] = experiment: Antimicrobial activity against vancomycin-resistant Enterococcus faecium ATCC 12202
Staphylococcus aureus [2] = experiment: Antimicrobial activity against methicillin-resistant Staphylococcus aureus ATCC 33591
Enterococcus faecium [3] = experiment: Antimicrobial activity against vancomycin-resistant Enterococcus faecium ATCC 12202 infected in po dosed mouse
How it was run: (§1)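 Mice with systemic infection; dosing was oral (po line) or subcutaneous (sc line); ED50 reported in mg/kg.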

Staphylococcus aureus [4] = experiment: Antimicrobial activity against Staphylococcus aureus ATCC 29213
Enterococcus faecalis [5] = experiment: Antimicrobial activity against vancomycin-resistant Enterococcus faecalis NCTC-12201
Staphylococcus aureus [6] = experiment: Antimicrobial activity against Staphylococcus aureus
Enterococcus faecalis [7] = experiment: Antimicrobial activity against vancomycin-sensitive Enterococcus faecalis ATCC 29212
Enterococcus faecium [8] = experiment: Antimicrobial activity against vancomycin-resistant Enterococcus faecium ATCC 12202 infected in sc dosed mouse; how it was run: as §1

Compound	MIC (Enterococcus faecium [1]) [µg/mL]	MIC (Staphylococcus aureus [2]) [µg/mL]	ED50 (Enterococcus faecium [3]) [mg/kg]	MIC (Staphylococcus aureus [4]) [µg/mL]	MIC (Enterococcus faecalis [5]) [µg/mL]	MIC (Staphylococcus aureus [6]) [µg/mL]	MIC (Enterococcus faecalis [7]) [µg/mL]	ED50 (Enterococcus faecium [8]) [mg/kg]
CC(=O)NC[C@H]1CN(c2ccc(N3CCN(C(=O)Nc4ccc(Cl)cc4Cl)CC3)c(F)c2)C(=O)O1	2 (≈ 3.81 µM)	1 (≈ 1.91 µM)	> 10	2 (≈ 3.81 µM)	1 (≈ 1.91 µM)	2 (≈ 3.81 µM)	2 (≈ 3.81 µM)	
CC(=O)NC[C@H]1CN(c2ccc(N3CCN(C(=O)NC4CCCCCC4)CC3)c(F)c2)C(=O)O1	4 (≈ 8.41 µM)	4 (≈ 8.41 µM)		4 (≈ 8.41 µM)	2 (≈ 4.21 µM)	4 (≈ 8.41 µM)	4 (≈ 8.41 µM)	
CC(=O)NC[C@H]1CN(c2ccc(N3CCN(C(=O)Nc4ccon4)CC3)c(F)c2)C(=O)O1	4 (≈ 8.96 µM)	4 (≈ 8.96 µM)		4 (≈ 8.96 µM)	2 (≈ 4.48 µM)	4 (≈ 8.96 µM)	2 (≈ 4.48 µM)	
CC(=O)NC[C@H]1CN(c2ccc(N3CCN(C(=O)NC4CC4)CC3)c(F)c2)C(=O)O1	4 (≈ 9.54 µM)	8 (≈ 19.1 µM)		16 (≈ 38.1 µM)	4 (≈ 9.54 µM)	8 (≈ 19.1 µM)	8 (≈ 19.1 µM)	
CC(=O)NC[C@H]1CN(c2ccc(N3CCN(C(=O)Nc4ccccc4)CC3)c(F)c2)C(=O)O1	2 (≈ 4.39 µM)	4 (≈ 8.78 µM)	> 10	4 (≈ 8.78 µM)	2 (≈ 4.39 µM)	2 (≈ 4.39 µM)	2 (≈ 4.39 µM)	
CC(=O)NC[C@H]1CN(c2ccc(N3CCOCC3)c(F)c2)C(=O)O1 [LINEZOLID]	2 (≈ 5.93 µM)		3.91					
CC(=O)NC[C@H]1CN(c2ccc(N3CCN(C(=O)NCc4ccc(Cl)cc4)CC3)c(F)c2)C(=O)O1	4 (≈ 7.94 µM)	4 (≈ 7.94 µM)		4 (≈ 7.94 µM)	2 (≈ 3.97 µM)	4 (≈ 7.94 µM)	4 (≈ 7.94 µM)	
CC(=O)NC[C@H]1CN(c2ccc(N3CCN(C(=O)Nc4nccs4)CC3)c(F)c2)C(=O)O1	1 (≈ 2.16 µM)	2 (≈ 4.32 µM)	18.4	2 (≈ 4.32 µM)	1 (≈ 2.16 µM)	2 (≈ 4.32 µM)	1 (≈ 2.16 µM)	
COc1ccc(CNC(=O)N2CCN(c3ccc(N4C[C@H](CNC(C)=O)OC4=O)cc3F)CC2)cc1	2 (≈ 4 µM)	2 (≈ 4 µM)		4 (≈ 8.01 µM)	2 (≈ 4 µM)	2 (≈ 4 µM)	2 (≈ 4 µM)	
COc1ccccc1NC(=O)N1CCN(c2ccc(N3C[C@H](CNC(C)=O)OC3=O)cc2F)CC1	2 (≈ 4.12 µM)	2 (≈ 4.12 µM)	9.1	2 (≈ 4.12 µM)	2 (≈ 4.12 µM)	2 (≈ 4.12 µM)	2 (≈ 4.12 µM)	
COc1ccc(NC(=O)N2CCN(c3ccc(N4C[C@H](CNC(C)=O)OC4=O)cc3F)CC2)c(OC)c1	4 (≈ 7.76 µM)	4 (≈ 7.76 µM)		4 (≈ 7.76 µM)	2 (≈ 3.88 µM)	4 (≈ 7.76 µM)	2 (≈ 3.88 µM)	
CC(=N)NC(=O)N1CCN(c2ccc(N3C[C@H](CNC(C)=O)OC3=O)cc2F)CC1	4 (≈ 9.51 µM)	4 (≈ 9.51 µM)		4 (≈ 9.51 µM)	2 (≈ 4.76 µM)	4 (≈ 9.51 µM)	2 (≈ 4.76 µM)	
CC(=O)NC[C@H]1CN(c2ccc(N3CCN(C(N)=O)CC3)c(F)c2)C(=O)O1	2 (≈ 5.27 µM)	2 (≈ 5.27 µM)	13.8	4 (≈ 10.5 µM)	2 (≈ 5.27 µM)	2 (≈ 5.27 µM)	2 (≈ 5.27 µM)	
CC(=O)NC[C@H]1CN(c2ccc(N3CCN(C(=O)NC4CCCC4)CC3)c(F)c2)C(=O)O1	4 (≈ 8.94 µM)	8 (≈ 17.9 µM)		8 (≈ 17.9 µM)	4 (≈ 8.94 µM)	8 (≈ 17.9 µM)	4 (≈ 8.94 µM)	
CC(=O)NC[C@H]1CN(c2ccc(N3CCN(C(=O)Nc4ccccn4)CC3)c(F)c2)C(=O)O1	1 (≈ 2.19 µM)	2 (≈ 4.38 µM)		2 (≈ 4.38 µM)	1 (≈ 2.19 µM)	2 (≈ 4.38 µM)	1 (≈ 2.19 µM)	
CN[C@H](CC(C)C)C(=O)N[C@H]1C(=O)N[C@@H](CC(N)=O)C(=O)N[C@H]2C(=O)N[C@H]3C(=O)N[C@H](C(=O)N[C@H](C(=O)O)c4cc(O)cc(O)c4-c4cc3ccc4O)[C@H](O)c3ccc(c(Cl)c3)Oc3cc2cc(c3O[C@@H]2O[C@H](CO)[C@@H](O)[C@H](O)[C@H]2O[C@H]2C[C@](C)(N)[C@H](O)[C@H](C)O2)Oc2ccc(cc2Cl)[C@H]1O [VANCOMYCIN]	> 32				> 32		2 (≈ 1.38 µM)	3.93
CNC(=O)N1CCN(c2ccc(N3C[C@H](CNC(C)=O)OC3=O)cc2F)CC1	4 (≈ 10.2 µM)	4 (≈ 10.2 µM)		4 (≈ 10.2 µM)	2 (≈ 5.08 µM)	4 (≈ 10.2 µM)	4 (≈ 10.2 µM)	
CC(=O)NC[C@H]1CN(c2ccc(N3CCN(C(=O)Nc4cccc(F)c4)CC3)c(F)c2)C(=O)O1	2 (≈ 4.22 µM)	2 (≈ 4.22 µM)	18.4	4 (≈ 8.45 µM)	1 (≈ 2.11 µM)	2 (≈ 4.22 µM)	2 (≈ 4.22 µM)	
CC(=O)NC[C@H]1CN(c2ccc(N3CCN(C(=O)Nc4ccccc4Cl)CC3)c(F)c2)C(=O)O1	2 (≈ 4.08 µM)	2 (≈ 4.08 µM)		4 (≈ 8.16 µM)	2 (≈ 4.08 µM)	2 (≈ 4.08 µM)	2 (≈ 4.08 µM)	
CC(=O)NC[C@H]1CN(c2ccc(N3CCN(C(=O)NO)CC3)c(F)c2)C(=O)O1	2 (≈ 5.06 µM)	4 (≈ 10.1 µM)		4 (≈ 10.1 µM)	2 (≈ 5.06 µM)	2 (≈ 5.06 µM)	4 (≈ 10.1 µM)	
CC(=O)NC[C@H]1CN(c2ccc(N3CCN(C(=O)NC(C)=O)CC3)c(F)c2)C(=O)O1	4 (≈ 9.49 µM)	8 (≈ 19 µM)		16 (≈ 38 µM)	4 (≈ 9.49 µM)	8 (≈ 19 µM)	8 (≈ 19 µM)	
